Measurements as given in ChEMBL document CHEMBL1287769, “Investigating the activity of 2-substituted alkyl-6-(2,5-dioxopyrrolidin-1-yl)hexanoates as skin penetration enhancers” (Bioorg Med Chem, 2010).

Legend:
[1] = Potentiation of theophylline transdermal permeation in pig ear skin after 24 hrs by Franz diffusion cells method relative to untreated control; type: functional, Sus scrofa
How it was run: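 Thawed full-thickness porcine ear skin, epidermis up, in vertical Franz cell (0.635 cm2 donor area). Receptor: PBS pH 7.4, 37 °C, stirred; skin equilibrated 0.5 h. Donor: enhancer 20 mg in PG 0.5 mL plus theophylline 5 mg in water 0.5 mL, sonicated; controls without enhancer. Receptor sampled at 1, 2, 4, 8, 12, 24 h, theophylline by HPLC at 280 nm. Steady-state flux from linear region; ER = flux with/without enhancer; ≥3 determinations, ≥2 animals.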

[2] = Lipophilicity, log K of the compound in methanol-water mixture by HPLC; type: physicochemical
How it was run: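 Isocratic RP-HPLC on end-capped C18 column, methanol as organic modifier in mobile phase at various amounts, 25 °C, detection 204 nm. Dead time from KI in methanol. Capacity factor k = (tR − tD)/tD; log k used as lipophilicity index.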

SK-N-MC = assay: Antiproliferative activity against human SK-N-MC cells after 72 hrs by MTT assay; type: cell-based
How it was run: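 SK-N-MC cells (ATCC) grown in MEM with 10% FBS, pyruvate, non-essential amino acids, glutamine, antibiotics, fungizone at 37 °C, 5% CO2. Seeded 1.5 × 10^4 cells/well in medium with human diferric transferrin 1.25 µM ([Fe] = 2.5 µM), compounds 0–25 µM, 72 h. MTT added for 2 h, solubilized in SDS/isobutanol/HCl, read at 570 nm. IC50 = concentration reducing absorbance to 50% of untreated control; mean ± SD, n = 3.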

Structure (SMILES): CCCCCCCCCOC(=O)C(CCCCN1C(=O)CCC1=O)N1CCCCC1=O (stereo unspecified)
- fold change (FC) [1]: 1.81
- log K [2]: 0.2638
- IC50 (SK-N-MC): > 6.25 µM

Structure (SMILES): CCCCCCCCCOC(=O)C(CCCCN1C(=O)CCC1=O)N1CCOCC1 (stereo unspecified)
- fold change (FC) [1]: 1.49
- log K [2]: 0.4177
- IC50 (SK-N-MC): > 6.25 µM

Structure (SMILES): CCCCCCCCCCCCOC(=O)C(CCCCN1C(=O)CCC1=O)N1CCOCC1 (stereo unspecified)
- fold change (FC) [1]: 1.92
- log K [2]: 0.9221
- IC50 (SK-N-MC): > 6.25 µM

Structure (SMILES): CCCCCCCCCCCCOC(=O)C(CCCCN1C(=O)CCC1=O)N1CCCCC1=O (stereo unspecified)
- fold change (FC) [1]: 1.75
- log K [2]: 0.7413
- IC50 (SK-N-MC): > 6.25 µM

Structure (SMILES): CC(=O)N(O)CCCCCNC(=O)CCC(=O)N(O)CCCCCNC(=O)CCC(=O)N(O)CCCCCN [DEFEROXAMINE]
- IC50 (SK-N-MC): 17.1 µM

Structure (SMILES): CCCCCCCCOC(=O)C(CCCCN1C(=O)CCC1=O)N1CCOCC1 (stereo unspecified)
- fold change (FC) [1]: 1.8
- log K [2]: 0.2613
- IC50 (SK-N-MC): > 6.25 µM

Structure (SMILES): CCOC(=O)C(CCCCN1C(=O)CCC1=O)N1CCCCC1=O (stereo unspecified)
- log K [2]: -0.9565

Structure (SMILES): CCCCCCCCCCOC(=O)C(CCCCN1C(=O)CCC1=O)N1CCOCC1 (stereo unspecified)
- fold change (FC) [1]: 1.71
- log K [2]: 0.5834
- IC50 (SK-N-MC): > 6.25 µM

Structure (SMILES): CCCCCCCCCCCOC(=O)C(CCCCN1C(=O)CCC1=O)N1CCCCC1=O (stereo unspecified)
- fold change (FC) [1]: 2.36
- log K [2]: 0.5894
- IC50 (SK-N-MC): > 6.25 µM

Structure (SMILES): CCCCCCCOC(=O)C(CCCCN1C(=O)CCC1=O)N1CCCCC1=O (stereo unspecified)
- fold change (FC) [1]: 2.17
- log K [2]: -0.0685
- IC50 (SK-N-MC): > 6.25 µM

Structure (SMILES): CCCCCCCCCCOC(=O)C(CCCCN1C(=O)CCC1=O)N1CCCCC1=O (stereo unspecified)
- fold change (FC) [1]: 1.63
- log K [2]: 0.4285
- IC50 (SK-N-MC): > 6.25 µM

Structure (SMILES): CCCCCCOC(=O)C(CCCCN1C(=O)CCC1=O)N1CCCCC1=O (stereo unspecified)
- fold change (FC) [1]: 2.33
- log K [2]: -0.2356
- IC50 (SK-N-MC): > 6.25 µM

Structure (SMILES): CCCCCCCCCCCOC(=O)C(CCCCN1C(=O)CCC1=O)N1CCOCC1 (stereo unspecified)
- fold change (FC) [1]: 1.61
- log K [2]: 0.7588
- IC50 (SK-N-MC): > 6.25 µM

Structure (SMILES): CCCCCCCC/C=C\CCCCCCCC(=O)O [OLEIC ACID]
- fold change (FC) [1]: 1.13

Structure (SMILES): CCCCCCCOC(=O)C(CCCCN1C(=O)CCC1=O)N1CCOCC1 (stereo unspecified)
- fold change (FC) [1]: 1.26
- log K [2]: 0.0934
- IC50 (SK-N-MC): > 6.25 µM

Structure (SMILES): CCCCCCCCOC(=O)C(CCCCN1C(=O)CCC1=O)N1CCCCC1=O (stereo unspecified)
- fold change (FC) [1]: 1.88
- log K [2]: 0.0973
- IC50 (SK-N-MC): > 6.25 µM

Structure (SMILES): CCOC(=O)C(CCCCN1C(=O)CCC1=O)N1CCOCC1 (stereo unspecified)
- log K [2]: -0.7951

Structure (SMILES): CCCCCCOC(=O)C(CCCCN1C(=O)CCC1=O)N1CCOCC1 (stereo unspecified)
- fold change (FC) [1]: 2.11
- log K [2]: -0.0736
- IC50 (SK-N-MC): > 6.25 µM
